Measured values reported in ChEMBL document CHEMBL3792328, “Diketopiperazines from Costa Rican endolichenic fungus Colpoma sp. CR1465A” (2016).

What was measured:
Assay type in all cases: functional
Escherichia coli = assay: Antibacterial activity against Escherichia coli ATCC 25922 after 12 hrs by broth-dilution method; settings: ATCC 25922, 12 h
How it was run: (§1)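 Standardized ATCC strains were tested in triplicate by broth dilution. The panel comprised Gram-negative E. coli, Gram-positive B. subtilis and S. aureus, and the yeasts S. cerevisiae and C. albicans. Minimum inhibitory concentration was determined for the growth-inhibition lines. Minimum fungicidal concentration was determined for the fungicidal yeast lines.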

Saccharomyces cerevisiae [1] = assay: Fungicidal activity against Saccharomyces cerevisiae ATCC 9763 after 48 hrs by broth-dilution method; settings: ATCC 9763, 48 h, read-out: MFC99.9; how it was run: as §1
Candida albicans [2] = assay: Antifungal activity against Candida albicans ATCC 10231 after 12 hrs by broth-dilution method; settings: ATCC 10231, 12 h; how it was run: as §1
Saccharomyces cerevisiae [3] = assay: Antifungal activity against Saccharomyces cerevisiae ATCC 9763 after 12 hrs by broth-dilution method; settings: ATCC 9763, 12 h; how it was run: as §1
Candida albicans [4] = assay: Fungicidal activity against Candida albicans ATCC 10231 after 48 hrs by broth-dilution method; settings: ATCC 10231, 48 h, read-out: MFC99.9; how it was run: as §1
Bacillus spizizenii = assay: Antibacterial activity against Bacillus subtilis ATCC 6633 after 12 hrs by broth-dilution method; settings: ATCC 6633, 12 h; how it was run: as §1
Staphylococcus aureus = assay: Antibacterial activity against Staphylococcus aureus BAA-2313 after 12 hrs by broth-dilution method; settings: BAA-2313, 12 h; how it was run: as §1

O=C(O)CC[C@H]1NC(=O)[C@@H]2CCCN2C1=O
> 200 µg/mL: MIC (Escherichia coli) | MFC (Saccharomyces cerevisiae [1]) | MIC (Candida albicans [2]) | MIC (Saccharomyces cerevisiae [3]) | MFC (Candida albicans [4]) | MIC (Bacillus spizizenii) | MIC (Staphylococcus aureus)

O=C1NCC(=O)N2CCC[C@H]12
> 200 µg/mL: MIC (Escherichia coli) | MFC (Saccharomyces cerevisiae [1]) | MIC (Candida albicans [2]) | MIC (Saccharomyces cerevisiae [3]) | MFC (Candida albicans [4]) | MIC (Bacillus spizizenii) | MIC (Staphylococcus aureus)

C[C@@H](O)[C@H]1NC(=O)[C@@H]2CCCN2C1=O
> 200 µg/mL: MIC (Escherichia coli) | MFC (Saccharomyces cerevisiae [1]) | MIC (Candida albicans [2]) | MIC (Saccharomyces cerevisiae [3]) | MFC (Candida albicans [4]) | MIC (Bacillus spizizenii) | MIC (Staphylococcus aureus)

C[C@H]1NC(=O)[C@@H]2CCCN2C1=O
> 200 µg/mL: MIC (Escherichia coli) | MFC (Saccharomyces cerevisiae [1]) | MIC (Candida albicans [2]) | MIC (Saccharomyces cerevisiae [3]) | MFC (Candida albicans [4]) | MIC (Bacillus spizizenii) | MIC (Staphylococcus aureus)

O=C(O)C[C@@H]1NC(=O)[C@@H]2CCCN2C1=O
> 200 µg/mL: MIC (Escherichia coli) | MFC (Saccharomyces cerevisiae [1]) | MIC (Candida albicans [2]) | MIC (Saccharomyces cerevisiae [3]) | MFC (Candida albicans [4]) | MIC (Bacillus spizizenii) | MIC (Staphylococcus aureus)

O=C1[C@@H]2CCCN2C(=O)[C@H]2C[C@H](O)CN12
> 200 µg/mL: MIC (Escherichia coli) | MFC (Saccharomyces cerevisiae [1]) | MIC (Candida albicans [2]) | MIC (Saccharomyces cerevisiae [3]) | MFC (Candida albicans [4]) | MIC (Bacillus spizizenii) | MIC (Staphylococcus aureus)

C[C@@H]1NC(=O)[C@@H]2CCCN2C1=O
> 200 µg/mL: MIC (Escherichia coli) | MFC (Saccharomyces cerevisiae [1]) | MIC (Candida albicans [2]) | MIC (Saccharomyces cerevisiae [3]) | MFC (Candida albicans [4]) | MIC (Bacillus spizizenii) | MIC (Staphylococcus aureus)

O=C(O)CC[C@H]1NC(=O)[C@H]2CCCN2C1=O
> 200 µg/mL: MIC (Escherichia coli) | MFC (Saccharomyces cerevisiae [1]) | MIC (Candida albicans [2]) | MIC (Saccharomyces cerevisiae [3]) | MFC (Candida albicans [4]) | MIC (Bacillus spizizenii) | MIC (Staphylococcus aureus)
